Source: ChEMBL document CHEMBL5058577, “EUbOPEN Chemogenomics Library 2 (Multiplex)” (2022)

Tested on: Fibroblast
Assay: Multiplex assay against human fibroblast
Format: toxicity, cell-based
Method in brief: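 Cells stained live at seeding with Hoechst33342, BioTracker Green Microtubule Cytoskeleton Dye, MitoTracker Red and Annexin V Alexa Fluor 680 were imaged on a CQ1 microscope at 37°C and 5% CO2 after compound addition. Their classification by CellPathfinder machine-learning gating ran from Hoechst high-intensity objects versus normal cells, to healthy, pyknosed or fragmented nuclei among normal cells, to mitotic or apoptotic among pyknosed cells. Tubulin, mitochondrial-mass and membrane-permeability phenotypes are per cents of healthy-nucleus cells.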

[1] = 12 h, 1 µM, compound concentration 1 uM, replicate 1
[2] = 12 h, 1 µM, compound concentration 1 uM, replicate 2
[3] = 12 h, 10 µM, compound concentration 10 uM, replicate 1
[4] = 12 h, 10 µM, compound concentration 10 uM, replicate 2
[5] = 24 h, 1 µM, compound concentration 1 uM, replicate 1
[6] = 24 h, 1 µM, compound concentration 1 uM, replicate 2
[7] = 24 h, 10 µM, compound concentration 10 uM, replicate 1
[8] = 24 h, 10 µM, compound concentration 10 uM, replicate 2
[9] = 48 h, 1 µM, compound concentration 1 uM, replicate 1
[10] = 48 h, 1 µM, compound concentration 1 uM, replicate 2
[11] = 48 h, 10 µM, compound concentration 10 uM, replicate 1
[12] = 48 h, 10 µM, compound concentration 10 uM, replicate 2

## COc1cc2nc(N3CCN(C(=O)c4ccco4)CC3)nc(N)c2cc1OC.Cl [PRAZOSIN HYDROCHLORIDE]
[1]
  Population Apoptotic (%): 38%
  Population Fragmented Nuclei (%): 22%
  Population Healthy Nuclei (%): 57%
  Population Hoechst High Intensity Objects (%): 1%
  Population Membrane Permeable-Phenotype (%): 1%
  Population Mitochondria Different-Phenotype (%): 1%
  Population Mitotic Cells (%): 61%
  Population Normal (%): 98%
  Population Pyknosed Nuclei (%): 19%
  Population Tubulin-Different-Phenotype (%): 26%
  Total Cell Count: 174
[2]
  Population Apoptotic (%): 49%
  Population Fragmented Nuclei (%): 20%
  Population Healthy Nuclei (%): 52%
  Population Hoechst High Intensity Objects (%): 4%
  Population Membrane Permeable-Phenotype (%): 5%
  Population Mitochondria Different-Phenotype (%): 7%
  Population Mitotic Cells (%): 50%
  Population Normal (%): 95%
  Population Pyknosed Nuclei (%): 27%
  Population Tubulin-Different-Phenotype (%): 46%
  Total Cell Count: 194
[3]
  Population Apoptotic (%): 44%
  Population Fragmented Nuclei (%): 23%
  Population Healthy Nuclei (%): 64%
  Population Hoechst High Intensity Objects (%): 1%
  Population Membrane Permeable-Phenotype (%): 0%
  Population Mitochondria Different-Phenotype (%): 7%
  Population Mitotic Cells (%): 56%
  Population Normal (%): 98%
  Population Pyknosed Nuclei (%): 12%
  Population Tubulin-Different-Phenotype (%): 49%
  Total Cell Count: 198
[4]
  Population Apoptotic (%): 31%
  Population Fragmented Nuclei (%): 35%
  Population Healthy Nuclei (%): 42%
  Population Hoechst High Intensity Objects (%): 5%
  Population Membrane Permeable-Phenotype (%): 9%
  Population Mitochondria Different-Phenotype (%): 3%
  Population Mitotic Cells (%): 68%
  Population Normal (%): 94%
  Population Pyknosed Nuclei (%): 21%
  Population Tubulin-Different-Phenotype (%): 65%
  Total Cell Count: 155
[5]
  Population Apoptotic (%): 50%
  Population Fragmented Nuclei (%): 20%
  Population Healthy Nuclei (%): 63%
  Population Hoechst High Intensity Objects (%): 2%
  Population Membrane Permeable-Phenotype (%): 0%
  Population Mitochondria Different-Phenotype (%): 2%
  Population Mitotic Cells (%): 50%
  Population Normal (%): 97%
  Population Pyknosed Nuclei (%): 15%
  Population Tubulin-Different-Phenotype (%): 28%
  Total Cell Count: 181
[6]
  Population Apoptotic (%): 45%
  Population Healthy Nuclei (%): 57%
  Population Hoechst High Intensity Objects (%): 7%
  Population Membrane Permeable-Phenotype (%): 12%
  Population Mitochondria Different-Phenotype (%): 3%
  Population Mitotic Cells (%): 54%
  Population Normal (%): 92%
  Population Pyknosed Nuclei (%): 21%
  Population Tubulin-Different-Phenotype (%): 58%
  Total Cell Count: 185
[7]
  Population Apoptotic (%): 46%
  Population Fragmented Nuclei (%): 23%
  Population Healthy Nuclei (%): 69%
  Population Hoechst High Intensity Objects (%): 3%
  Population Membrane Permeable-Phenotype (%): 0%
  Population Mitochondria Different-Phenotype (%): 6%
  Population Mitotic Cells (%): 53%
  Population Normal (%): 96%
  Population Pyknosed Nuclei (%): 6%
  Population Tubulin-Different-Phenotype (%): 45%
  Total Cell Count: 201
[8]
  Population Apoptotic (%): 61%
  Population Fragmented Nuclei (%): 35%
  Population Healthy Nuclei (%): 49%
  Population Hoechst High Intensity Objects (%): 7%
  Population Membrane Permeable-Phenotype (%): 10%
  Population Mitochondria Different-Phenotype (%): 11%
  Population Mitotic Cells (%): 38%
  Population Normal (%): 92%
  Population Pyknosed Nuclei (%): 15%
  Population Tubulin-Different-Phenotype (%): 73%
  Total Cell Count: 152
[9]
  Population Apoptotic (%): 52%
  Population Fragmented Nuclei (%): 24%
  Population Healthy Nuclei (%): 62%
  Population Hoechst High Intensity Objects (%): 3%
  Population Membrane Permeable-Phenotype (%): 0%
  Population Mitochondria Different-Phenotype (%): 1%
  Population Mitotic Cells (%): 47%
  Population Normal (%): 96%
  Population Pyknosed Nuclei (%): 13%
  Population Tubulin-Different-Phenotype (%): 22%
  Total Cell Count: 182
[10]
  Population Apoptotic (%): 66%
  Population Fragmented Nuclei (%): 29%
  Population Healthy Nuclei (%): 56%
  Population Membrane Permeable-Phenotype (%): 8%
  Population Mitochondria Different-Phenotype (%): 6%
  Population Mitotic Cells (%): 33%
  Population Pyknosed Nuclei (%): 14%
  Population Tubulin-Different-Phenotype (%): 57%
  Total Cell Count: 197
[11]
  Population Apoptotic (%): 66%
  Population Fragmented Nuclei (%): 25%
  Population Healthy Nuclei (%): 68%
  Population Hoechst High Intensity Objects (%): 1%
  Population Membrane Permeable-Phenotype (%): 0%
  Population Mitochondria Different-Phenotype (%): 4%
  Population Mitotic Cells (%): 33%
  Population Normal (%): 98%
  Population Pyknosed Nuclei (%): 6%
  Population Tubulin-Different-Phenotype (%): 32%
  Total Cell Count: 201
[12]
  Population Apoptotic (%): 46%
  Population Fragmented Nuclei (%): 42%
  Population Healthy Nuclei (%): 49%
  Population Hoechst High Intensity Objects (%): 5%
  Population Membrane Permeable-Phenotype (%): 5%
  Population Mitochondria Different-Phenotype (%): 5%
  Population Mitotic Cells (%): 53%
  Population Normal (%): 94%
  Population Pyknosed Nuclei (%): 8%
  Population Tubulin-Different-Phenotype (%): 48%
  Total Cell Count: 170
